Source: PubChem BioAssay
Rpn11 block – inhibitors of human proteasome Rpn11 | O00487 | human 26S proteasome, Ub4-pepOG fluorescence polarization; 20S core pre-blocked with epoxomicin | inhibition, % at 20 µM | actives 0.59% (n = 360,000);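 active = inhibition at 20 µM, scaled to each plate's controls, above about 33%, limit read from the data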
Target sequence (O00487 whole entry, looked up): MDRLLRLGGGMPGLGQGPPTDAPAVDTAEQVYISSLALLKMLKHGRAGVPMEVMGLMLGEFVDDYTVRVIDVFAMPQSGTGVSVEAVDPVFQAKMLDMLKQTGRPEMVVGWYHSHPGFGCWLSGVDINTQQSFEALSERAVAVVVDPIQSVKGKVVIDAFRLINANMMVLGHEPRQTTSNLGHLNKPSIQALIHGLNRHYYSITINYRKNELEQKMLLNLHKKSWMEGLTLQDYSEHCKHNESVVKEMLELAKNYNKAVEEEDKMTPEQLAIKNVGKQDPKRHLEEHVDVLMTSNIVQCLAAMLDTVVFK
TPT1 inh – inhibitors of Candida albicans tRNA 2'-phosphotransferase TPT1 | recombinant caTPT1, FP RNA substrate dephosphorylation | inhibition, % at 5 µM | actives 0.81% (n = 300,000);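 active = inhibition above the mean of all tested compounds plus 3 SD, set per screening campaign, cut at about 24% in these data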;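 note: plate controls were DMSO alone for no effect and ferristatin control at 100 nM for full effect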
ATG4B inhibitor – blocks human ATG4B protease cleavage of LC3 substrate. ATG4B cleavage of LC3-PLA2, NBD-HPC fluorescence, 1 h. inhibition, % at 8.33 µM. actives 0.51% (n = 340,000). AID 504462; in the data active = inhibition above about 40%
SENP1 inh – blocks the human SENP1 SUMO protease catalytic domain; Q9P0U3; recombinant SENP1 catalytic domain, CyPet-SUMO1-YPet FRET cleavage; inhibition, % at 10 µM; actives 0.21% (n = 360,000); AID 624204;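 active = inhibition at least 30% at 10 µM, raw YFP signal under a set limit, fluorescence ratio 0.5 to 1.5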;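 note: 0% = enzyme with DMSO and 100% = no enzyme wells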
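system = hSENP1 catalytic domain, recombinant | reagent = SFCypet-SUMO1-SFYpet substrate at 25 nM | doses = one dose per compound, 10 µM, 0.5% DMSO | incubation = enzyme reaction for 50 min at room temperature, dark | measured by = FRET, CFP and YFP emission | controls = no-enzyme low, enzyme-DMSO high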
HNF4A DNA FP – change in binding of human HNF4 alpha to DNA. actives 0.3% (n = 360,000). HNF4a-FITC DNA binding, fluorescence polarization, 1 h. AID 1224865. activity change, % at 10 µM; in the data active = activity change above about 30%, passing the limit was not always enough
CSN deneddyl inh – inhibitors of human CSN-mediated cullin deneddylation. inhibition, % at 12.5 µM. AID 651999. Purified CSN, SCF-Nedd8-OG deneddylation, fluorescence polarization. actives 0.38% (n = 360,000);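 active = pattern-corrected inhibition above about 35%, with an unprinted fluorescence ratio check between 0.5 and 1.5, limit read from the data, passing the limit was not always enough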;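 note: 0% = enzyme with substrate and 100% = substrate without enzyme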
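assay system = purified human Csn5 enzyme expressed in HEK293T cells | amount = 0.24 nM enzyme | buffer or medium = Tris/NaCl/DTT buffer, pH 7.5 | reagent = 10 nM SCFSkp2-Nedd8OG | compound = one concentration, 12.5 µM, 0.25% DMSO | times = 90 min reaction at room temperature | signal = FP | read-out basis = % inhibition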
ATG4B confirm – confirmation of human ATG4B inhibitors; shares compounds with ATG4B inhibitor; ATG4B protease fluorescent substrate cleavage assay; inhibition, % at 8.33 µM; actives 92% (n = 320); in the data active = inhibition above about 39%
PLA2 ctr – counter-screen for ATG4B inhibitors: human phospholipase A2 | shares compounds with ATG4B inhibitor | purified PLA2, NBD-C6-HPC fluorescence, 45 min | inhibition, % at 8.33 µM | actives 66% (n = 1,600) | AID 588402; in the data active = inhibition above about 50%
Target sequence (P04054 whole entry, looked up): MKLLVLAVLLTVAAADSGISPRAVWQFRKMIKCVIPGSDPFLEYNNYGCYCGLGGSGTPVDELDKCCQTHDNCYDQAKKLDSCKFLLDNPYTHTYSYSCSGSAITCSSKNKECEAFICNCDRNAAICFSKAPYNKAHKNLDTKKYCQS
* hit, by the source's call; / = no result shown. An excerpt weighted towards active compounds, which were near 2% of everything screened.

SMILES	Rpn11 block	TPT1 inh	ATG4B inhibitor	SENP1 inh	HNF4A DNA FP	CSN deneddyl inh	PLA2 ctr	others
Cc1cccc2c1N(CCOc1ccc(C(C)(C)C)cc1)C(=O)C2=O	1	-3	57*	-18	-3	-1	14	ATG4B confirm=52*
Cc1ccc(-n2ncc(-c3n[nH]c(=S)o3)c2N)cc1C	1	/	/	0	0	3	/
CC(=O)C1=C(C)NC(SCSc2ccccc2)=C(C#N)C1c1cccnc1 (stereo not given)	/	5	-12	/	/	/	/
Cc1cc(C)cc(N2C(=O)CN(Cc3sccc3C)C2=S)c1	-2	-5	94*	3	-2	3	94*
CCOc1ccc(-n2nnnc2SCC(=O)c2ccccc2)cc1	0	-8	41*	-1	-1	-5	51*
CCCCNC(=O)C1(C)CCCCN1C(=O)c1csnn1 (stereo not given)	-12	/	/	-1	0	2	/
CCCCC/C=C\C/C=C\C/C=C\C/C=C\CCCC(=O)O	/	3	/	/	/	/	/
CCCN(CCC)C(=O)Cn1c(=O)c2ccccc2n2c(=S)sc(-c3ccccc3C)c12	4	5	-2	7	2	5	/
CCOC(=O)C1CCN(C(=O)c2[nH]c(C(F)(F)F)nc2-c2ccccc2)CC1	-3	/	/	2	-5	5	/
N#C/C(=C\c1ccc(N2CCOCC2)cc1)c1ccccc1	4	3	1	-51	0	6	/
Cc1ccc(-c2cc(=O)c3cc(C)ccc3[nH]2)cc1	-15	1	72*	0	-1	4	-13
CN(Cc1ccc(F)cc1)C(=O)COc1ccccc1-c1ccccc1	-3	3	48*	0	1	-1	48
CCCCn1c(N)c(N(CCOC)C(=O)COC(=O)COc2cc(C)c(Cl)cc2C(C)C)c(=O)[nH]c1=O	0	-3	51*	3	0	-9	58*
C#CCOCCOCCOCCNc1nc(N2CCN(C(=O)CCCCCCCCCCNC(=O)[C@H](CCCCN)n3cc(CCO)nn3)CC2)nc(N2CCN(C(=O)CCCCCCCCCCNC(=O)[C@H](CCCCN)n3cc(C[C@@H](C)CC)nn3)CC2)n1	/	2	75*	/	/	/	46	ATG4B confirm=24
CC(=O)NCCC1CCN(C(=O)C2CCC(=O)N(C3CCCC3)C2)CC1 (stereo not given)	0	2	12	3	-3	-1	/
Cc1cccc(N2C(=O)CN(Cc3ccccc3)C2=S)c1	5	-4	49*	1	-2	0	63*
COCCNC(=O)C1CCCN(C(=O)c2nc(C)oc2C)CC1 (stereo not given)	-2	/	/	3	0	1	/
COc1ccc(-c2cc(C(=O)Nc3cc(C)nn3-c3ccccc3)no2)cc1	16	-5	-5	3	1	0	/
O=C(NCc1ccccc1Cl)c1ccccc1Oc1ccccc1	4	3	53*	-1	-3	0	49
COc1ccc(-c2ccc(CCC(=O)O)n2CC(C)C)cc1	17	6	-1	-135	3	6	/
CCN(CC(=O)Nc1c(F)cccc1F)C(=O)C1CCCO1 (stereo not given)	-6	/	/	1	5	3	/
O=c1[nH]c(CSc2ncc(C(F)(F)F)cc2Cl)nc2ccccc12	7	2	1	-4	-3	8	/
O=C(c1cccs1)N(Cc1ccco1)c1nc(-c2ccc(F)cc2)cs1	2	-2	42*	-1	0	-3	56*
